The values below come from ChEMBL document CHEMBL2331221, “Potent elastase inhibitors from cyanobacteria: structural basis and mechanisms mediating cytoprotective and anti-inflammatory effects in bronchial epithelial cells” (J Med Chem, 2013).

Experiment [1] addresses T1, Tryptase gamma (Homo sapiens, UniProt Q9NRR2). Briefly: Inhibition of Tryptase gamma1 (unknown origin) using Z-GPR-AMC substrate incubated for 15 mins prior to substrate addition measured for 2 hrs. The method, boiled down: (§1)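 Protease panel screen: enzyme and inhibitor preincubated 15 min in reaction buffer, then substrate added; reaction followed for 2 h and the initial linear part of the progress curve used for activity. Enzyme, substrate, buffer and detection details are given only in a supporting table.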

Experiment [2] addresses T2, Neutrophil elastase (Homo sapiens) (UniProt P08246).
T2 sequence (whole entry): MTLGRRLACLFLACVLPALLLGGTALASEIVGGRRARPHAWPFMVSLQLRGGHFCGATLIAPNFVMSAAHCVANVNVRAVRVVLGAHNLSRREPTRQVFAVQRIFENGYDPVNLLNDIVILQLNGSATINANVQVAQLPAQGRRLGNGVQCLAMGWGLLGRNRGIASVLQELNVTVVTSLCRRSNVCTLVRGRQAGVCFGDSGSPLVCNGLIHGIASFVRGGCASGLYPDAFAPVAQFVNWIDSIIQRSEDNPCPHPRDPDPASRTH
Conditions: 10 uM.

A short description of experiment [3]: Inhibition of human pancreatic chymotrypsin assessed as proteolysis using N-succinyl-Ala-Ala-Pro-Phe-p-nitroanilide substrate incubated for 30 mins prior to substrate addition.
The next experiment has as its target Papain (Carica papaya) (UniProt P00784). Briefly: Inhibition of papaya Papain using Z-FR-AMC substrate assessed as residual activity at 10 uM incubated for 15 mins prior to substrate addition measured for 2 hrs. Put shortly:
as §1

For experiment [4], the target named is Matrilysin (Homo sapiens) (UniProt P09237). Briefly: Inhibition of MMP7 (unknown origin) using (5-FAM/QXLTM) FRET peptide substrate assessed as residual activity at 10 uM incubated for 15 mins prior to substrate addition measured for 2 hrs. Put shortly:
as §1

The next experiment deals with Trypsin (Homo sapiens, UniProt P07477+P07478+P35030). Kind of experiment: Inhibition of Trypsin (unknown origin) using H-D-CHA -Ala-Arg-AMC.2AcOH substrate incubated for 15 mins prior to substrate addition measured for 2 hrs. Format: protein assay. The method, boiled down:
as §1

The target in experiment [5] is Interstitial collagenase (Homo sapiens) (UniProt P03956). Kind of experiment: Inhibition of MMP1 (unknown origin) using (5-FAM/QXLTM) FRET peptide substrate assessed as residual activity at 10 uM incubated for 15 mins prior to substrate addition measured for 2 hrs. The method, boiled down:
(§2)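 Protease panel screen: enzyme and test inhibitor preincubated 15 min in the enzyme's reaction buffer, then substrate added. Reaction followed for 2 h, and activity was taken from the initial linear portion of the progress-curve slope. Enzyme, substrate, buffer and detection conditions for each target are given only in the paper's supporting table.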

Experiment [6] has as its target Angiotensin-converting enzyme (Homo sapiens) (UniProt P12821). Briefly: Inhibition of ACE1 (unknown origin) using MCA-RPPGFSAFK(Dnp) substrate assessed as residual activity at 10 uM incubated for 15 mins prior to substrate addition measured for 2 hrs. Put shortly:
as §2

Experiment [7] has as its target T1, Tryptase gamma. Briefly: Inhibition of Tryptase gamma1 (unknown origin) using Z-GPR-AMC substrate assessed as residual activity at 10 uM incubated for 15 mins prior to substrate addition measured for 2 hrs. The method, boiled down: as §1
For a further experiment, the target named is Chymase (Homo sapiens, UniProt P23946). Briefly: Inhibition of Chymase (unknown origin) using Suc-AAPF-AMC substrate incubated for 15 mins prior to substrate addition measured for 2 hrs. The method, boiled down: as §2
Experiment [8] deals with Matrix metalloproteinase-9 (Homo sapiens) (UniProt P14780). Kind of experiment: Inhibition of MMP9 (unknown origin) using (5-FAM/QXLTM) FRET peptide substrate assessed as residual activity at 10 uM incubated for 15 mins prior to substrate addition measured for 2 hrs. The method, boiled down:
as §1

For experiment [9], the target named is Cathepsin E (Homo sapiens) (UniProt P14091). Kind of experiment: Inhibition of Cathepsin E (unknown origin) using MCA-KPILFFRLK(Dnp)-D-R-NH2 substrate assessed as residual activity at 10 uM incubated for 15 mins prior to substrate addition measured for 2 hrs. The method, boiled down: as §2
Sequence of Cathepsin E (Homo sapiens) (P14091 whole entry): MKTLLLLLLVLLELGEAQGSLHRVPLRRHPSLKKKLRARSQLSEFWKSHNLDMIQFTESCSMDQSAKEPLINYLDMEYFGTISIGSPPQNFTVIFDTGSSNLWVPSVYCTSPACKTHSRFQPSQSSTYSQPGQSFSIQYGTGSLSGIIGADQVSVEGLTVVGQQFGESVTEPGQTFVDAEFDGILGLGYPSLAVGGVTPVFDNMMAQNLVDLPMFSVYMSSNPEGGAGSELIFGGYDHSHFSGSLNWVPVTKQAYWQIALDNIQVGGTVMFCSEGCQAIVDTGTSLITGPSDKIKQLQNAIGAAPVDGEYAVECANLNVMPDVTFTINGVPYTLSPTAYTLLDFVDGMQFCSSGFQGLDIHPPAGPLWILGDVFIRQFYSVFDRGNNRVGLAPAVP
The target in experiment [10] is Kallikrein-1 (Homo sapiens) (UniProt P06870). Kind of experiment: Inhibition of Kallikrein-1 (unknown origin) using Z-GPR-AMC substrate assessed as residual activity at 10 uM incubated for 15 mins prior to substrate addition measured for 2 hrs. The method, boiled down: as §2
The target of experiment [11] is Tissue-type plasminogen activator (Homo sapiens) (UniProt P00750). Briefly: Inhibition of tPA (unknown origin) using Z-GPR-AMC substrate assessed as residual activity at 10 uM incubated for 15 mins prior to substrate addition measured for 2 hrs. Put shortly:
as §1

For experiment [12], the target named is Stromelysin-1 (Homo sapiens) (UniProt P08254). Briefly: Inhibition of MMP3 (unknown origin) using (5-FAM/QXLTM) FRET peptide substrate assessed as residual activity at 10 uM incubated for 15 mins prior to substrate addition measured for 2 hrs. Put shortly: as §2
Sequence of Stromelysin-1 (Homo sapiens) (P08254 100-477 limits assumed): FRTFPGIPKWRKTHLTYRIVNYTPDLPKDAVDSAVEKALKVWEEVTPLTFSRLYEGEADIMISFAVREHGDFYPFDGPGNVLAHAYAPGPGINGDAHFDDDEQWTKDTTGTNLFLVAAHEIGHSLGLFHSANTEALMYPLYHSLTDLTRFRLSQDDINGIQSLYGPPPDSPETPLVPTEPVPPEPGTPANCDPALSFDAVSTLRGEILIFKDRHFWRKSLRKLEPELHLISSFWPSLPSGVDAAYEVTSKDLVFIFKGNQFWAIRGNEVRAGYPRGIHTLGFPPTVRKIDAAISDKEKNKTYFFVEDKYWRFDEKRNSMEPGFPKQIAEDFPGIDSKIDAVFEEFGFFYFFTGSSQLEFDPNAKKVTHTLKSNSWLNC
Experiment [13] addresses Urokinase-type plasminogen activator (Homo sapiens) (UniProt P00749). Briefly: Inhibition of Urokinase (unknown origin) using Bz-b-Ala-Gly-Arg-AMC.AcOH substrate assessed as residual activity at 10 uM incubated for 15 mins prior to substrate addition measured for 2 hrs. Put shortly: as §1
Experiment [14] addresses Pro-cathepsin H (Homo sapiens) (UniProt P09668). Kind of experiment: Inhibition of Cathepsin H (unknown origin) using R-AMC substrate assessed as residual activity at 10 uM incubated for 15 mins prior to substrate addition measured for 2 hrs. The method, boiled down:
as §2

Experiment [15] concerns the target Matrix metalloproteinase-14 (Homo sapiens) (UniProt P50281). Kind of experiment: Inhibition of MMP14 (unknown origin) using (5-FAM/QXLTM) FRET peptide substrate assessed as residual activity at 10 uM incubated for 15 mins prior to substrate addition measured for 2 hrs. Put shortly: as §2
The nature of experiment [16]: Inhibition of human pancreatic Chymotrypsin using Suc-AAPF-pNa substrate incubated for 15 mins prior to substrate addition measured for 2 hrs. The method, boiled down:
as §1

Experiment [17] has as its target Dipeptidyl peptidase 4 (Homo sapiens) (UniProt P27487). Kind of experiment: Inhibition of DPP4 (unknown origin) using H-GP-AMC substrate assessed as residual activity at 10 uM incubated for 15 mins prior to substrate addition measured for 2 hrs. Put shortly: as §2
For experiment [18], the target named is Stromelysin-3 (Homo sapiens) (UniProt P24347). Kind of experiment: Inhibition of MMP11 (unknown origin) using (5-FAM/QXLTM) FRET peptide substrate assessed as residual activity at 10 uM incubated for 15 mins prior to substrate addition measured for 2 hrs. Put shortly: as §2
Sequence of Stromelysin-3 (Homo sapiens) (P24347 whole entry): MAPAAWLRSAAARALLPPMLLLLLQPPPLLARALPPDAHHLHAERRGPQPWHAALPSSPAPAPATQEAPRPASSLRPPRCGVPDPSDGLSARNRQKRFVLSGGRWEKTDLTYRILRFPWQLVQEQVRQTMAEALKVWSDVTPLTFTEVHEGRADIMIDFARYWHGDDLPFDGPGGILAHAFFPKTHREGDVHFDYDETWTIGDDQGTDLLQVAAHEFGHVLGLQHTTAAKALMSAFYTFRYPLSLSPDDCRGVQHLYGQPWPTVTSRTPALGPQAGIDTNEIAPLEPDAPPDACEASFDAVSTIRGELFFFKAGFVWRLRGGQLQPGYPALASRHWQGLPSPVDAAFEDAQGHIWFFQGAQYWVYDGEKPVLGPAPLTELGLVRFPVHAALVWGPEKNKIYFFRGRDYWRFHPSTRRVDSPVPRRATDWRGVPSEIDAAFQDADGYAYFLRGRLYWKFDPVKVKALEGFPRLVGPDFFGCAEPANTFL
Experiment [19] has as its target Cathepsin D (Homo sapiens) (UniProt P07339). Briefly: Inhibition of Cathepsin D (unknown origin) using MCA-KPILFFRLK(Dnp)-D-R-NH2 substrate assessed as residual activity at 10 uM incubated for 15 mins prior to substrate addition measured for 2 hrs. The method, boiled down:
as §2

The nature of experiment [20]: Inhibition of porcine pancreatic elastase using Suc-AAA-pNa substrate incubated for 15 mins prior to substrate addition measured for 2 hrs. Also noted: species or system Sus scrofa. The method, boiled down:
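Elastase preincubated with test compound (DMSO) in Tris-HCl pH 8.0 for 15 min at room temperature; N-succinyl-Ala-Ala-Ala-p-nitroanilide then added (2 mM stock in Tris-HCl pH 8.0). Absorbance at 405 nm recorded every 30 s; activity as initial slope, percent of uninhibited reaction.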

For experiment [21], the target named is Cathepsin L2 (Homo sapiens) (UniProt O60911). Briefly: Inhibition of Cathepsin V (unknown origin) using Z-FR-AMC substrate assessed as residual activity at 10 uM incubated for 15 mins prior to substrate addition measured for 2 hrs. Put shortly: as §2
Sequence of Cathepsin L2 (Homo sapiens) (O60911 whole entry): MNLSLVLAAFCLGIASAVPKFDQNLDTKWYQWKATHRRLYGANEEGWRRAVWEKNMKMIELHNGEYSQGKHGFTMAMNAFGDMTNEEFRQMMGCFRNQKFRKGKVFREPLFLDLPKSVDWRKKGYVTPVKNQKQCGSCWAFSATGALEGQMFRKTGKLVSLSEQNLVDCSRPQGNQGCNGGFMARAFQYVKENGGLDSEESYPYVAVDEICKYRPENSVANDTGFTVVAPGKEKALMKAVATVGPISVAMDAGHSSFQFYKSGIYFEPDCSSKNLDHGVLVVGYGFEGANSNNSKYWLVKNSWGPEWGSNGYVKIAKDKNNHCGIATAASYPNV

Active and inactive are the calls of the source. The rule behind the calls is not given here.

T1 sequence (Q9NRR2 38-321 limits assumed, other chains not shown): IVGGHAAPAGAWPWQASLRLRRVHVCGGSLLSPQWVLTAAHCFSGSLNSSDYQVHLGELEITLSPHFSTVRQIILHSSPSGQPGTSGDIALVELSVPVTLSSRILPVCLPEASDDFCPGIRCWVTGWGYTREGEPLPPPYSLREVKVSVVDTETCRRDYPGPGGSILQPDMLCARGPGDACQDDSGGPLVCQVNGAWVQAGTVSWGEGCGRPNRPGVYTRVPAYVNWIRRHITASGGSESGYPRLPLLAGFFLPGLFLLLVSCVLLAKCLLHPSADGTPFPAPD
Sequence of Pro-cathepsin H (Homo sapiens) (P09668 116-335 limits assumed, other chains not shown): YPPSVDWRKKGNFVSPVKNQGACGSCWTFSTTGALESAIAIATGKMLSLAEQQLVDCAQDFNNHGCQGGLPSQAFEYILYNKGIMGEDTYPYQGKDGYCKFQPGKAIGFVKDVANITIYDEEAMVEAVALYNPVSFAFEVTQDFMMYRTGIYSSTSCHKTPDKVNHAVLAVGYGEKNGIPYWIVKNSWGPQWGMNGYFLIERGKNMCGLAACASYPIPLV
Sequence of Matrilysin (Homo sapiens) (P09237 whole entry): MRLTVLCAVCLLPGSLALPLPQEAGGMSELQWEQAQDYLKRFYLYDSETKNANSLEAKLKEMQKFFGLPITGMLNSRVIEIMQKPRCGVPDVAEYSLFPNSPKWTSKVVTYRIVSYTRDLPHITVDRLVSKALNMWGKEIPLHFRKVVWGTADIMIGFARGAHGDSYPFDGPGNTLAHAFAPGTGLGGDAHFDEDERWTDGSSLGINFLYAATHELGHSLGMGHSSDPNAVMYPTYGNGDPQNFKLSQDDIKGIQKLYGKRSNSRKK
Sequence of Papain (Carica papaya) (P00784 whole entry): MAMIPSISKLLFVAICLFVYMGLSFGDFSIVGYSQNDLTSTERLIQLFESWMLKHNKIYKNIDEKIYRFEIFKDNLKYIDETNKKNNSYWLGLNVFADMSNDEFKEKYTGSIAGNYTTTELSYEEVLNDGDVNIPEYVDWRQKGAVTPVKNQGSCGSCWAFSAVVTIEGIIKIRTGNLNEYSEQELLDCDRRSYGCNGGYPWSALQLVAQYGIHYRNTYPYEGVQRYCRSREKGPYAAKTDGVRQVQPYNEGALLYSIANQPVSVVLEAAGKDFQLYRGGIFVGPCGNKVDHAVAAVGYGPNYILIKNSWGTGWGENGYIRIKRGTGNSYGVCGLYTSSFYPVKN
Sequence of Matrix metalloproteinase-9 (Homo sapiens) (P14780 whole entry): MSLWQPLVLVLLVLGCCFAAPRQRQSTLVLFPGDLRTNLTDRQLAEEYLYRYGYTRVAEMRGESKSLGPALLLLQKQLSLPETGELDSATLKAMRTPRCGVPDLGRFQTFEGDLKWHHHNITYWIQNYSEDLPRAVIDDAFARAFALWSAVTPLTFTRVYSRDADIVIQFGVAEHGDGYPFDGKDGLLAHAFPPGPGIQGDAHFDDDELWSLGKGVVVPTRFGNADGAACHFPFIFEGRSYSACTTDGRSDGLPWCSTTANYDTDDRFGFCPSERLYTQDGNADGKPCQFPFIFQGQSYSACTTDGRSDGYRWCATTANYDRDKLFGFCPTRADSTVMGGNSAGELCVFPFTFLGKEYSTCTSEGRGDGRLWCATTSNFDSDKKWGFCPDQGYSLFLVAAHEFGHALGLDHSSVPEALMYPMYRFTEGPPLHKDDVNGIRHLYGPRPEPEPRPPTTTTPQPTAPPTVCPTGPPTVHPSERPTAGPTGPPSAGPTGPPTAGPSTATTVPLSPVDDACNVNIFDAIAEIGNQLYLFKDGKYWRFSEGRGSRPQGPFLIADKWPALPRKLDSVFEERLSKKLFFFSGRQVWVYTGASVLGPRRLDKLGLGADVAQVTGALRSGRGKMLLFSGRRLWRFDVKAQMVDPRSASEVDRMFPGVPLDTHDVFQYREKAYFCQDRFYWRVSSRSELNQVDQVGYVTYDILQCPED
Sequence of Interstitial collagenase (Homo sapiens) (P03956 whole entry): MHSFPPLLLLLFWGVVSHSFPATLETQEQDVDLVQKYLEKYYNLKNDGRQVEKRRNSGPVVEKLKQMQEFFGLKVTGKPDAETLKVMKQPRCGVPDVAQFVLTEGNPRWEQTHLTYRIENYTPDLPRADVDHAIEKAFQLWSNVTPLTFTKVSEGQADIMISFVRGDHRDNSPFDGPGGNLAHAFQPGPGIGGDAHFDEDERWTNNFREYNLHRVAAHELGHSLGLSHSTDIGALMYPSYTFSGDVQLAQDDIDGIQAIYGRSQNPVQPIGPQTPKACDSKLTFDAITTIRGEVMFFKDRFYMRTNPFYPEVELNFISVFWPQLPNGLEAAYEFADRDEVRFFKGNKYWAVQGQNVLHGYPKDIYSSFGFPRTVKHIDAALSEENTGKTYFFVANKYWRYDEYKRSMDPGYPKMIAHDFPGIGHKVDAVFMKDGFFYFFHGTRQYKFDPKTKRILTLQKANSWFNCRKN
Sequence of Tissue-type plasminogen activator (Homo sapiens) (P00750 36-562 limits assumed): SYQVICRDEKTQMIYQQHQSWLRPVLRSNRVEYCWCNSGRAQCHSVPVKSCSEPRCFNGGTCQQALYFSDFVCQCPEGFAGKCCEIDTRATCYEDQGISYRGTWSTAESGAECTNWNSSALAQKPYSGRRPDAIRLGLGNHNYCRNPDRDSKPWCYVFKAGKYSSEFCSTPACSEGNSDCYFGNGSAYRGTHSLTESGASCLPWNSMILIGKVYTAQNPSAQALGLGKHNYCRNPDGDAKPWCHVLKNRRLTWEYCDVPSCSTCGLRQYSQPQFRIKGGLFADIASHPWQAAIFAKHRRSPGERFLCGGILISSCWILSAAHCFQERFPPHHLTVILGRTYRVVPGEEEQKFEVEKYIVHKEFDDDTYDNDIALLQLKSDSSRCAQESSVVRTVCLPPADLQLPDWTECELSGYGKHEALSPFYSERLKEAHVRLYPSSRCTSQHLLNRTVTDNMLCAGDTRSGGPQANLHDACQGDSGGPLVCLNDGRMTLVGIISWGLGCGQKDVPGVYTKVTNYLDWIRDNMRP
Sequence of Cathepsin D (Homo sapiens) (P07339 65-162 limits assumed): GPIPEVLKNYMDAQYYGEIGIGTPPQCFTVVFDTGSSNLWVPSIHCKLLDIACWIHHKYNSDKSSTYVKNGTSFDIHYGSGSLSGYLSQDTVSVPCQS
Sequence of Cathepsin D (Homo sapiens) (P07339 169-412 limits assumed): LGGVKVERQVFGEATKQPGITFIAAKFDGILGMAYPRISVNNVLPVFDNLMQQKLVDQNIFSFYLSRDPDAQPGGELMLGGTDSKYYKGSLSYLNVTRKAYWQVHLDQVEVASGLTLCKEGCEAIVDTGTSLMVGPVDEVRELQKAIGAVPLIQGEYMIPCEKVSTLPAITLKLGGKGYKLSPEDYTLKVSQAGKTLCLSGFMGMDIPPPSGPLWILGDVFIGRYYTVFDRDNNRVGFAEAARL

For the compound `C/C=C1\NC(=O)[C@@H](NC(=O)[C@@H](NC(=O)[C@@H](COS(=O)(=O)[O-])OC)C(C)C)[C@@H](C)OC(=O)[C@H]([C@H](C)CC)NC(=O)[C@H](Cc2ccccc2)N(C)C(=O)[C@H](Cc2ccccc2)N2C(=O)[C@H](CC[C@H]2O)NC1=O.[Na+]` [Symplostatin 5], the IC50 against Tryptase gamma [1] was < 10 µM; in experiment [3] it was > 10 µM; at Chymase, < 10 µM. Further, the inhibition result in experiment [2] is “Active”. For the same compound, the Activity (on Papain (Carica papaya); in experiment [4]; in experiment [5]; in experiment [6]; at Tryptase gamma [7]; in experiment [8]) was 100% each time. Besides, the Activity in experiment [9], in [10], in experiment [11], in experiment [12], in [13] and in [14] was 100% in each case. For the same compound, the Activity in experiment [15], in experiment [17], in [18], in experiment [19] and in experiment [21] was 100% each time. In addition, the negative logarithm of the IC50 (pIC50) at Trypsin is > 5; in [16], 6.1; in [20], > 5.

A word on the IC50: it is the concentration needed to halve the response being measured. Broadly, the pIC50 is −log10 of the IC50, conventionally taken in molar units.
